ChEMBL document CHEMBL4028886 (J Med Chem, 2017)

Columns and labels:
Rattus norvegicus [1] = assay: Neurotoxicity in Sprague-Dawley rat assessed as locomotor activity score at 10 mg/kg, ip administered 30 mins prior to test (reference value: 2.6 +/- 0.9661); format: toxicity, organism-based; conditions: in vivo, 0.5 h
Rattus norvegicus [2] = assay: Neurotoxicity in Sprague-Dawley rat assessed as effect on frequency of spontaneous changes of direction at 10 mg/kg, ip administered 30 mins prior to test by open field test; format: toxicity, organism-based; conditions: in vivo, 0.5 h
How it was run: (§1)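 Male Sprague–Dawley rats, 10 per group, given 10 mg/kg ip daily for 10 days and 30 min before each test. DMSO vehicle group as control. Open field arena 100 × 100 cm with 40 cm walls. Animals video-tracked for 10 min.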

Rattus norvegicus [3] = assay: Neurotoxicity in Sprague-Dawley rat assessed as effect on time spent in the left closed arm at 10 mg/kg, ip administered 30 mins prior to test by elevated plus maze test relative to control; format: toxicity, organism-based; conditions: in vivo, 0.5 h
How it was run: (§2)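 Male Sprague–Dawley rats, 10 per group, dosed 10 mg/kg ip daily for 10 days and 30 min before testing. DMSO vehicle controls. Elevated plus maze, rats placed centrally and video-tracked. Recorded: time in closed and open arms, arm entries, path length.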

Rattus norvegicus [4] = assay: Neurotoxicity in Sprague-Dawley rat assessed as pelvic elevation score at 10 mg/kg, ip administered 30 mins prior to test (reference value: 3.8 +/- 0.6325); format: toxicity, organism-based; conditions: in vivo, 0.5 h
Rattus norvegicus [5] = assay: Neurotoxicity in Sprague-Dawley rat assessed as finger approach score at 10 mg/kg, ip administered 30 mins prior to test (reference value: 1.4 +/- 1.350); format: toxicity, organism-based; conditions: in vivo, 0.5 h
Rattus norvegicus [6] = assay: Neurotoxicity in Sprague-Dawley rat assessed as touch escape score at 10 mg/kg, ip administered 30 mins prior to test (reference value: 1.2 +/- 1.033); format: toxicity, organism-based; conditions: in vivo, 0.5 h
Rattus norvegicus [7] = assay: Neurotoxicity in Sprague-Dawley rat assessed as effect on time spent in the left open arm at 10 mg/kg, ip administered 30 mins prior to test by elevated plus maze test relative to control; format: toxicity, organism-based; conditions: in vivo, 0.5 h; how it was run: as §2
Rattus norvegicus [8] = assay: Neurotoxicity in Sprague-Dawley rat assessed as grip strength score at 10 mg/kg, ip administered 30 mins prior to test (reference value: 2.4 +/- 1.265); format: toxicity, organism-based; conditions: in vivo, 0.5 h
Rattus norvegicus [9] = assay: Neurotoxicity in Sprague-Dawley rat assessed as transfer arousal score at 10 mg/kg, ip administered 30 mins prior to test (reference value: 3.1 +/- 0.3162); format: toxicity, organism-based; conditions: in vivo, 0.5 h
Rattus norvegicus [10] = assay: Neurotoxicity in Sprague-Dawley rat assessed as effect on resting time at 10 mg/kg, ip administered 30 mins prior to test by open field test relative to control; format: toxicity, organism-based; conditions: in vivo, 0.5 h; how it was run: as §1
Rattus norvegicus [11] = assay: Neurotoxicity in Sprague-Dawley rat assessed as tail pinch score at 10 mg/kg, ip administered 30 mins prior to test (reference value: 0.8 +/- 0.788); format: toxicity, organism-based; conditions: in vivo, 0.5 h
[12] = molecular target: Sodium-dependent dopamine transporter (Homo sapiens, UniProt Q01959); assay: Inhibition of re-uptake of [3H]-dopamine at human DAT expressed in HEK293 cells preincubated for 5 mins followed by [3H]-dopamine addition measured after 1 min by liquid scintillation counting; format: cell-based; conditions: read-out: IC50
How it was run: (§3)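 HEK293 cells stably expressing human DAT or NET, seeded on PDL-coated plates 24 h before. Preincubated 5 min in Krebs–HEPES buffer pH 7.3 with compound at 0.001 μM to 1 mM (DMSO stock diluted in buffer). Substrate then added: 0.2 μM [3H]dopamine for DAT, 1 min; 0.05 μM [3H]MPP+ for NET, 3 min. Room temperature. Uptake stopped with ice-cold buffer. Cells lysed in 1% SDS and counted by scintillation. Unspecific uptake defined with 10 μM mazindol. IC50 by nonlinear regression.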

Rattus norvegicus [13] = assay: Neurotoxicity in Sprague-Dawley rat assessed as effect on immobility time at 10 mg/kg, ip administered 30 mins prior to test by forced swim test relative to control; format: toxicity, organism-based; conditions: in vivo, 0.5 h
How it was run: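 Male Sprague–Dawley rats, 10 per group, dosed 10 mg/kg ip daily for 10 days and 30 min before testing. DMSO vehicle controls. Forced swim in a cylinder 18 cm diameter with 23 cm water at 25 °C. 15 min pretest, then a 5 min test 24 h later. Immobility duration scored over the 5 min.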

Rattus norvegicus [14] = assay: Neurotoxicity in Sprague-Dawley rat assessed as effect on number of crossings of the center at 10 mg/kg, ip administered 30 mins prior to test by open field test relative to control; format: toxicity, organism-based; conditions: in vivo, 0.5 h; how it was run: as §1
Rattus norvegicus [15] = assay: Neurotoxicity in Sprague-Dawley rat assessed as effect on distance traveled in open arms at 10 mg/kg, ip administered 30 mins prior to test by elevated plus maze test relative to control; format: toxicity, organism-based; conditions: in vivo, 0.5 h; how it was run: as §2
Rattus norvegicus [16] = assay: Neurotoxicity in Sprague-Dawley rat assessed as body position score at 10 mg/kg, ip administered 30 mins prior to test (reference value: 1.8 +/- 0.4216); format: toxicity, organism-based; conditions: in vivo, 0.5 h
Rattus norvegicus [17] = assay: Neurotoxicity in Sprague-Dawley rat assessed as visual placing score at 10 mg/kg, ip administered 30 mins prior to test (reference value: 1.9 +/- 0.3162); format: toxicity, organism-based; conditions: in vivo, 0.5 h
[18] = molecular target: Sodium-dependent noradrenaline transporter (Homo sapiens, UniProt P23975); assay: Inhibition of re-uptake of [3H]MPP+ at human NET expressed in HEK293 cells preincubated for 5 mins followed by […] addition measured after 3 min by liquid scintillation counting; format: cell-based; conditions: hek293; how it was run: as §3
Rattus norvegicus [19] = assay: Neurotoxicity in Sprague-Dawley rat assessed as pinna reflex score at 10 mg/kg, ip administered 30 mins prior to test (reference value: 1.2 +/- 1.033); format: toxicity, organism-based; conditions: in vivo, 0.5 h
Rattus norvegicus [20] = assay: Neurotoxicity in Sprague-Dawley rat assessed as effect on time spent on revolving rod at 10 mg/kg, ip administered 30 mins prior to test by rotarod test relative to control; format: toxicity, organism-based; conditions: in vivo, 0.5 h
How it was run: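 Male Sprague–Dawley rats, 10 per group, dosed 10 mg/kg ip daily for 10 days and 30 min before testing. DMSO vehicle controls. Rotarod, time spent on the revolving rod recorded.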

Rattus norvegicus [21] = assay: Neurotoxicity in Sprague-Dawley rat assessed as effect on large movements at 10 mg/kg, ip administered 30 mins prior to test by open field test relative to control; format: toxicity, organism-based; conditions: in vivo, 0.5 h; how it was run: as §1
Rattus norvegicus [22] = assay: Neurotoxicity in Sprague-Dawley rat assessed as effect on total distance traveled at 10 mg/kg, ip administered 30 mins prior to test by elevated plus maze test relative to control; format: toxicity, organism-based; conditions: in vivo, 0.5 h; how it was run: as §2
Rattus norvegicus [23] = assay: Neurotoxicity in Sprague-Dawley rat assessed as limb tone score at 10 mg/kg, ip administered 30 mins prior to test (reference value: 3.3 +/- 0.6749); format: toxicity, organism-based; conditions: in vivo, 0.5 h
Rattus norvegicus [24] = assay: Neurotoxicity in Sprague-Dawley rat assessed as toe pinch score at 10 mg/kg, ip administered 30 mins prior to test (reference value: 1.8 +/- 0.6325); format: toxicity, organism-based; conditions: in vivo, 0.5 h
Rattus norvegicus [25] = assay: Neurotoxicity in Sprague-Dawley rat assessed as effect on time spent in closed arm at 10 mg/kg, ip administered 30 mins prior to test by elevated plus maze test relative to control; format: toxicity, organism-based; conditions: in vivo, 0.5 h; how it was run: as §2
Rattus norvegicus [26] = assay: Neurotoxicity in Sprague-Dawley rat assessed as effect on average velocity at 10 mg/kg, ip administered 30 mins prior to test by open field test relative to control; format: toxicity, organism-based; conditions: in vivo, 0.5 h; how it was run: as §1
Rattus norvegicus [27] = assay: Neurotoxicity in Sprague-Dawley rat assessed as piloerection score at 10 mg/kg, ip administered 30 mins prior to test (reference value: 2.1 +/- 0.3162); format: toxicity, organism-based; conditions: in vivo, 0.5 h

Sequence of Sodium-dependent dopamine transporter (Q01959 whole entry): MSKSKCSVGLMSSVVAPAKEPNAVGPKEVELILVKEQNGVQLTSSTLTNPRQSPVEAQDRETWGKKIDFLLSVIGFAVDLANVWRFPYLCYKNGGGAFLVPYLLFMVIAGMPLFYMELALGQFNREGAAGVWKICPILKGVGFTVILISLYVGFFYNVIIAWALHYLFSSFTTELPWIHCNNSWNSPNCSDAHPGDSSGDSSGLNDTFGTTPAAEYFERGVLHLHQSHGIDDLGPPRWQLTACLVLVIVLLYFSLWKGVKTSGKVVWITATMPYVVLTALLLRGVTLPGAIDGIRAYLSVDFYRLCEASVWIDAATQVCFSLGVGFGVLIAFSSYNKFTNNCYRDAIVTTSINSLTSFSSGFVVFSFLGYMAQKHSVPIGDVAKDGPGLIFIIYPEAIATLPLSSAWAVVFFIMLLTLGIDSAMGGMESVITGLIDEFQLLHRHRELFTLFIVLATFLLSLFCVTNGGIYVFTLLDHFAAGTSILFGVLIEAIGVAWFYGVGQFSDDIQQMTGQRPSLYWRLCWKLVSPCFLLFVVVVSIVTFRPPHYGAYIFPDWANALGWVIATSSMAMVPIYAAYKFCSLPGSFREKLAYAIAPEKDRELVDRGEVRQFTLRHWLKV
Sequence of Sodium-dependent noradrenaline transporter (P23975 whole entry): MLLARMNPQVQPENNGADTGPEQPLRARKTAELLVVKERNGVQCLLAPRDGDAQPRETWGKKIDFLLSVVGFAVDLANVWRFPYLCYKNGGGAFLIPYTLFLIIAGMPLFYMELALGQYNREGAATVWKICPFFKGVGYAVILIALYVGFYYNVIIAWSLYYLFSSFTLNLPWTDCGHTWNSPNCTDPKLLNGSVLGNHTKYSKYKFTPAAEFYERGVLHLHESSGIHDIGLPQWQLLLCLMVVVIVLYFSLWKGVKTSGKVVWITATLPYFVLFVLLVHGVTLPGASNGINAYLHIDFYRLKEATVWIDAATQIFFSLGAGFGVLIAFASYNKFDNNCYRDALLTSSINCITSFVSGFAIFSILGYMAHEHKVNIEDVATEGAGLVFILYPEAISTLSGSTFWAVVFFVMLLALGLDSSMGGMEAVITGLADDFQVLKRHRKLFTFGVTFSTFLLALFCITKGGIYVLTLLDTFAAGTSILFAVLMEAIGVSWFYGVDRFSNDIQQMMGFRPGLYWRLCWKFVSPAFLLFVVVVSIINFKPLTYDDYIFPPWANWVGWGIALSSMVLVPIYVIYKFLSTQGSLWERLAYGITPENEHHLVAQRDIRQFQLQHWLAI

For [O-][S+](Cc1cccs1)C(c1ccccc1)c1ccccc1 (configuration not stated), the Activity (Rattus norvegicus [1]) was 2.6, the Activity (Rattus norvegicus [2]) was “Non-Toxic” and the Activity (Rattus norvegicus [3]) was “Non-Toxic”. For the same compound, the Activity (Rattus norvegicus [4]) was 3.6, the Activity (Rattus norvegicus [5]) was 1.4 and the Activity (Rattus norvegicus [6]) was 1.2. The Activity (Rattus norvegicus [7]) was “Non-Toxic”, the Activity (Rattus norvegicus [8]) was 3 and the Activity (Rattus norvegicus [9]) was 3.2. The Activity (Rattus norvegicus [10]) was “Non-Toxic”, the Activity (Rattus norvegicus [11]) was 0.9 and the IC50 [12] was 1400 nM. The Activity (Rattus norvegicus [13]) was “Non-Toxic”, the Activity (Rattus norvegicus [14]) was “Non-Toxic” and the Activity (Rattus norvegicus [15]) was “Non-Toxic”. The Activity (Rattus norvegicus [16]) was 1.9, the Activity (Rattus norvegicus [17]) was 1.7 and the IC50 [18] was “Not Active”. The Activity (Rattus norvegicus [19]) was 1.4, the Activity (Rattus norvegicus [20]) was “Non-Toxic” and the Activity (Rattus norvegicus [21]) was “Non-Toxic”. The Activity (Rattus norvegicus [22]) was “Non-Toxic”, the Activity (Rattus norvegicus [23]) was 3.5 and the Activity (Rattus norvegicus [24]) was 1.6. For the same compound, the Activity (Rattus norvegicus [25]) was “Non-Toxic”, the Activity (Rattus norvegicus [26]) was “Non-Toxic” and the Activity (Rattus norvegicus [27]) was 2.2.
